Results on 13 molecules are retold here after ChEMBL document CHEMBL1125311, “Inhibition of human leukocyte elastase. 4. Selection of a substituted cephalosporin (L-658,758) as a topical aerosol” (J Med Chem, 1992).

A word on the Inhibition: it is the drop in the measured response relative to a control, in per cent. Broadly, the half-life is how long it takes for the measured level to halve. The Ki is the dissociation constant of the complex between target and ligand, obtained from inhibition or displacement. Low readings indicate higher affinity, high ones lower affinity.

In one series the test system is Cricetinae gen. sp. The series can be described thus: Compound was evaluated in vivo for inhibition of HLE-induced hemorrhage in hamster lung at 10microg, 30 min after administration prior to HLE. The class given is functional, Cricetulus griseus. The method in brief:
(§1)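 Hamster, intratracheal dosing of compound (per animal) 30 min before IT instillation of 50 μg HLE (50 units in Experimental); hemorrhage read 3 h later: lungs lavaged with saline, hemoglobin in lavage measured at 414 nm. Percent inhibition from drug-treated vs vehicle-treated hemorrhage; three animals per dose and time. Titration at 100, 30, 10, 3 μg/animal gives ED50.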
Take `CO[C@H]1C(=O)N2C(C(=O)N(C)CC(=O)O)=C(COC(=O)NCc3ccccc3)CS(=O)(=O)[C@H]12`: the Inhibition is on record as 27%.

On to `CO[C@H]1C(=O)N2C(C(=O)N(C)CC(=O)O)=C(CSc3ccccn3)CS(=O)(=O)[C@H]12`, for which the Inhibition came out at 35%.

System in the next series: not listed separately
The series can be described thus: Half-life value of the compound. The format is ADME. The method in brief:
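Chemical stability: compound dissolved at 1 mg/mL in 0.5 M MOPS, pH 8.0, held at 25 °C in capped vial; aliquots quenched in 2% aqueous TFA and analysed by reverse-phase HPLC over one to two half-lives. Peak areas fit to first-order decay F(t)=A/2^(t/t1/2) to give t1/2.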
`CO[C@H]1C(=O)N2C(C(=O)N3CCC[C@@H]3C(=O)O)=C(COC(C)=O)CS(=O)(=O)[C@H]12` returned a half-life of less than 5 h.

In the case of `CO[C@H]1C(=O)N2C(C(=O)N3CCCC3)=C(COC(C)=O)CS(=O)(=O)[C@H]12`, the half-life is 16 h.

For the molecule `CC[C@H]1C(=O)N2C(C(=O)N(C)CC(=O)O)=C(COC(C)=O)CS(=O)(=O)[C@H]12`, the half-life was more than 50 h.

For `CO[C@H]1C(=O)N2C(C(=O)N(C)CC(=O)O)=C(COC(C)=O)C(C)S(=O)(=O)[C@H]12` (some centres undefined), the half-life was 8 h.

A further series deals with T1, Neutrophil elastase (Homo sapiens, UniProt P08246).
T1 sequence (P08246 whole entry): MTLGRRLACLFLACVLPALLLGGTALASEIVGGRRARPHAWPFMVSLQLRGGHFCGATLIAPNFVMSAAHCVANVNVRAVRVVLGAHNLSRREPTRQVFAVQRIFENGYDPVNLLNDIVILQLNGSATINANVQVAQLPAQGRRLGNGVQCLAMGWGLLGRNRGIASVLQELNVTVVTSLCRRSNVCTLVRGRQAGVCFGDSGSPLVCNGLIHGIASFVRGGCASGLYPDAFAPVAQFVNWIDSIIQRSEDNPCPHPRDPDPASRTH
Nature of the series: In vitro inhibitory activity against human leukocyte elastase.
For the molecule `CO[C@H]1C(=O)N2C(C(=O)N3CCC[C@@H]3C(=O)O)=C(COC(C)=O)CS(=O)(=O)[C@H]12`, the inhibition constant Ki was 3.4 µM.

Turning to `CO[C@H]1C(=O)N2C(C(=O)N(CC(=O)O)Cc3ccccc3)=C(COC(C)=O)CS(=O)(=O)[C@H]12`, the affinity, expressed as Ki, was 6.1 µM.

In turn, `CO[C@H]1C(=O)N2C(C(=O)N(C)CC(=O)O)=C(CSc3ccccn3)CS(=O)(=O)[C@H]12` came in with an inhibition constant (Ki) of 43 µM.

Another series has as its target T2, Neutrophil elastase (Homo sapiens) (UniProt P08246).
T2 sequence (whole entry): T1 sequence (P08246 whole entry)
Turning to `CO[C@H]1C(=O)N2C(C(=O)N(C)[C@H](C)C(=O)O)=C(COC(C)=O)CS(=O)(=O)[C@H]12`, the k obs / 1 amounted to 900 M⁻¹ s⁻¹.

In the case of `CO[C@H]1C(=O)N2C(C(=O)N(C)Cc3ccccc3)=C(COC(=O)c3ccc(C(=O)O)cc3)CS(=O)(=O)[C@H]12`, the k obs / 1 came to 10000 M⁻¹ s⁻¹.

`CO[C@H]1C(=O)N2C(C(=O)N(C)CC(=O)O)=C(CSc3nnnn3C)CS(=O)(=O)[C@H]12` registered a k obs / 1 of 600 M⁻¹ s⁻¹.

`CO[C@H]1C(=O)N2C(C(=O)N(C)CC(=O)O)=C(COC(=O)NCc3ccccc3)CS(=O)(=O)[C@H]12` registered a k obs / 1 of 600 M⁻¹ s⁻¹.

`CO[C@H]1C(=O)N2C(C(=O)NC(C)(C)C)=C(COC(C)=O)CS(=O)(=O)[C@H]12` displayed a k obs / 1 of 2200 M⁻¹ s⁻¹.

For the molecule `CO[C@H]1C(=O)N2C(C(=O)N3CCCC3)=C(COC(C)=O)CS(=O)(=O)[C@H]12`, the k obs / 1 was found to be 27000 M⁻¹ s⁻¹.

On to `CO[C@H]1C(=O)N2C(C(=O)N3CCC(O)C3)=C(COC(C)=O)CS(=O)(=O)[C@H]12` (some centres undefined), for which the k obs / 1 came to 12000 M⁻¹ s⁻¹.

`CO[C@H]1C(=O)N2C(C(=O)N3CCC(C(=O)O)C3)=C(COC(C)=O)CS(=O)(=O)[C@H]12` (some centres undefined) registered a k obs / 1 of 1900 M⁻¹ s⁻¹.

As to `CC[C@H]1C(=O)N2C(C(=O)N(C)CC(=O)O)=C(COC(C)=O)CS(=O)(=O)[C@H]12`, the k obs / 1 stood at 30 M⁻¹ s⁻¹.

On to `CO[C@H]1C(=O)N2C(C(=O)N(C)CC(=O)O)=C(COC(C)=O)C(C)S(=O)(=O)[C@H]12` (some centres undefined), for which the k obs / 1 worked out at 1400 M⁻¹ s⁻¹.

A further series relates to Cricetinae gen. sp. Nature of the series: Compound was evaluated in vivo for inhibition of HLE-induced hemorrhage in hamster lung at 30microg, 30 min after administration prior to HLE. The class given is functional, Cricetulus griseus. The method in brief:
as §1
In the case of `CO[C@H]1C(=O)N2C(C(=O)N(C)CC(=O)O)=C(COC(=O)NCc3ccccc3)CS(=O)(=O)[C@H]12`, the Inhibition was found to be 93%.

Consider `CO[C@H]1C(=O)N2C(C(=O)N(CC(=O)O)Cc3ccccc3)=C(COC(C)=O)CS(=O)(=O)[C@H]12`, for which the Inhibition is given as 30%.

Take `CO[C@H]1C(=O)N2C(C(=O)N(C)CC(=O)O)=C(CSc3ccccn3)CS(=O)(=O)[C@H]12`: the Inhibition was 46%.

A further series relates to Cricetinae gen. sp. Nature of the series: Compound was evaluated in vivo for inhibition of HLE-induced hemorrhage in hamster lung at 100 microg, 30 min after administration prior to HLE. The format is functional, Cricetulus griseus. The method, boiled down:
as §1
`CO[C@H]1C(=O)N2C(C(=O)N(C)[C@H](C)C(=O)O)=C(COC(C)=O)CS(=O)(=O)[C@H]12`: the Inhibition is on record as 97%.

Take `CO[C@H]1C(=O)N2C(C(=O)N(C)CC(=O)O)=C(COC(=O)NCc3ccccc3)CS(=O)(=O)[C@H]12`: the Inhibition stood at 91%.

In the case of `CO[C@H]1C(=O)N2C(C(=O)N(CC(=O)O)Cc3ccccc3)=C(COC(C)=O)CS(=O)(=O)[C@H]12`, the Inhibition is 42%.

For `CO[C@H]1C(=O)N2C(C(=O)N(C)CC(=O)O)=C(CSc3ccccn3)CS(=O)(=O)[C@H]12`, the Inhibition was 76%.

The subject of the next series is Cricetinae gen. sp. The series can be described thus: Compound was evaluated in vivo for inhibition of HLE-induced hemorrhage in hamster lung at 400 microg, 30 min after administration. The format is functional, Cricetulus griseus.
On to `CO[C@H]1C(=O)N2C(C(=O)NC(C)(C)C)=C(COC(C)=O)CS(=O)(=O)[C@H]12`, for which the Inhibition is reported as -5%.

In another series the test system is Cricetinae gen. sp. The series can be described thus: Compound was evaluated in vivo for inhibition of HLE-induced hemorrhage in hamster lung at 10 microg, 30 min after administration prior to HLE. The class given is functional, Cricetulus griseus. The method in brief:
as §1
For the molecule `CO[C@H]1C(=O)N2C(C(=O)N(C)[C@H](C)C(=O)O)=C(COC(C)=O)CS(=O)(=O)[C@H]12`, the Inhibition was determined as 29%.

Another series relates to Cricetinae gen. sp. Nature of the series: Compound was evaluated in vivo for inhibition of HLE-induced hemorrhage in hamster lung at 30 microg, 30 min after administration prior to HLE. The format is functional, Cricetulus griseus. The method in brief:
as §1
With `CO[C@H]1C(=O)N2C(C(=O)N(C)[C@H](C)C(=O)O)=C(COC(C)=O)CS(=O)(=O)[C@H]12`, the Inhibition is given as 90%.
